The source of these data is ChEMBL document CHEMBL1124357, “The xanthene-9-spiro-4'-piperidine nucleus as a probe for opiate activity” (J Med Chem, 1989).

For one assay, the species on record is Cavia porcellus. The assay can be described thus: Concentration to produce 50%inhibition of the electrically evoked twitch in guinea pig. The assay is classed as functional. In short, it runs like this: (§1)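 Electrically evoked twitch of guinea pig tissue. IC50, the concentration giving 50% inhibition of the twitch, was calculated by linear regression. Potency was expressed relative to normorphine assayed on the same tissues.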
Broadly, the IC50 is the concentration that inhibits the measured activity by half. Lower therefore signals greater potency. `Oc1ccc2c3c1O[C@H]1[C@@H](O)C=C[C@H]4[C@@H](C2)NCC[C@@]341` [NORMORPHINE]: the midpoint of inhibition, the IC50, lay at 31.3 nM.

The species named for the next assay is Cavia porcellus. The assay can be described thus: Relative potency to that of normorphine in the electrically stimulated Guinea pig ileum test. The class given is functional. In short, it runs like this: as §1
Compound `CN1CCC2(CC1)c1ccccc1Oc1c(CO)cccc12` showed a Relative potency of 0.004.

Turning to `CN1CCC2(CC1)c1cccc(O)c1Oc1cccc(Cl)c12`, the Relative potency was 0.031.

In the case of `c1ccc(NCCN2CCC3(CC2)c2ccccc2Oc2ccccc23)cc1`, the Relative potency stood at 3.5.

Compound `COc1cccc2c1C1(CCN(C)CC1)c1cccc(O)c1O2` gave a Relative potency of 0.094.

In the case of `CN1CCC2(CC1)c1ccccc1Oc1c(S)cccc12`, the Relative potency came to 0.001.

The compound `CN1CCC2(CC1)c1ccccc1Oc1c(N)cccc12` yielded a Relative potency of 0.055.

For the compound `CC(=O)Nc1cccc2c1Oc1ccccc1C21CCN(C)CC1`, the Relative potency came out at 0.008.

For `Cc1cccc2c1C1(CCN(C)CC1)c1cccc(O)c1O2`, the Relative potency is 0.237.

In turn, `CC(=O)Oc1cccc2c1Oc1ccccc1C21CCN(C)CC1` displayed a Relative potency of 1.

In the case of `CN1CCC2(CC1)c1ccccc1Oc1c(O)cccc12`, the Relative potency was found to be 0.175.

For the compound `CN1CCC2(CC1)c1cccc(O)c1Oc1cccc(F)c12`, the Relative potency is 0.16.

Take `CCC(=O)C(CC(C)N(C)C)(c1ccccc1)c1ccccc1` (stereo not drawn) [METHADONE]: the Relative potency was determined as 0.91.
